{"source": "ChEMBL document CHEMBL3272061", "about": "“Experiments of synthesis of dl-camptothecin. 4. Synthesis and antileukemic activity of dl-camptothecin analogues” (J Med Chem, 1976)", "key": {"L1210 [1]": {"tested_on": "L1210", "experiment": "Antileukemic activity against mouse L1210 cells allografted in BDF1 mouse assessed as increase in life span of host at 65.8 umol/kg, ip relative to control", "assay_type": "functional", "summary_of_the_method": "(§1)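 BDF1 mice, 5 weeks old, were inoculated ip with 5×10^5 L1210 cells; test groups had 4 males and 4 females, controls 5 males and 5 females. A single ip dose was given on the day after inoculation, as a suspension in vehicle for the insoluble compounds. Read-out was increase in life span over controls, with survivors past 30 days counted as 30 days.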"}, "L1210 [2]": {"tested_on": "L1210", "experiment": "Antileukemic activity against mouse L1210 cells allografted in BDF1 mouse assessed as host survival at 5.56 umol/kg, ip after 30 days", "assay_type": "functional, organism-based", "summary_of_the_method": "(§2)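 BDF1 mice, 5 weeks old, were inoculated ip with 5×10^5 L1210 cells in 0.1 ml saline. Test groups were 4 male and 4 female mice; controls were 5 male and 5 female. Insoluble compounds were suspended in vehicle. Dosing was ip, either once on the day after inoculation or daily for 5 days. Read-out was increase in life span over controls. Mice alive beyond 30 days were counted as 30 days and scored as survivors.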"}, "L1210 [3]": {"tested_on": "L1210", "experiment": "Antileukemic activity against mouse L1210 cells allografted in BDF1 mouse assessed as host survival at 132 umol/kg, ip after 30 days", "assay_type": "functional, organism-based", "summary_of_the_method": "as §2"}, "L1210 [4]": {"tested_on": "L1210", "experiment": "Antileukemic activity against mouse L1210 cells allografted in BDF1 mouse assessed as increase in life span of host at 27.8 umol/kg, ip relative to control", "assay_type": "functional", "summary_of_the_method": "as §1"}, "[5]": {"experiment": "Solubility of the compound", "assay_type": "physicochemical"}, "L1210 [6]": {"tested_on": "L1210", "experiment": "Antileukemic activity against mouse L1210 cells allografted in BDF1 mouse assessed as host survival at 65.8 umol/kg, ip after 30 days", "assay_type": "functional, organism-based", "summary_of_the_method": "as §2"}, "L1210 [7]": {"tested_on": "L1210", "experiment": "Antileukemic activity against mouse L1210 cells allografted in BDF1 mouse assessed as increase in life span of host at 5.56 umol/kg, ip relative to control", "assay_type": "functional", "summary_of_the_method": "as §1"}, "L1210 [8]": {"tested_on": "L1210", "experiment": "Antileukemic activity against mouse L1210 cells allografted in BDF1 mouse assessed as increase in life span of host at 26.3 umol/kg, ip relative to control", "assay_type": "functional", "summary_of_the_method": "as §1"}, "L1210 [9]": {"tested_on": "L1210", "experiment": "Antileukemic activity against mouse L1210 cells allografted in BDF1 mouse assessed as increase in life span of host at 132 umol/kg, ip relative to control", "assay_type": "functional", "summary_of_the_method": "as §2"}, "L1210 [10]": {"tested_on": "L1210", "experiment": "Antileukemic activity against mouse L1210 cells allografted in BDF1 mouse assessed as increase in life span of host at 130 umol/kg, ip relative to control", "assay_type": "functional", "summary_of_the_method": "as §2"}, "L1210 [11]": {"tested_on": "L1210", "experiment": "Antileukemic activity against mouse L1210 cells allografted in BDF1 mouse assessed as host survival at 65.1 umol/kg, ip after 30 days", "assay_type": "functional, organism-based", "summary_of_the_method": "(§3)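 BDF1 mice, 5 weeks old; test groups four males + four females, controls five + five. 5×10^5 L1210 cells in 0.1 ml saline given ip. Compound, suspended in suspending vehicle (sodium salt dissolved), injected ip once on the day after inoculation. Survival followed to 30 days; mice surviving beyond 30 days counted as 30 days and scored as survivor fraction; activity as increased life span over controls.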"}, "L1210 [12]": {"tested_on": "L1210", "experiment": "Antileukemic activity against mouse L1210 cells allografted in BDF1 mouse assessed as host survival at 130 umol/kg, ip after 30 days", "assay_type": "functional, organism-based", "summary_of_the_method": "as §3"}, "L1210 [13]": {"tested_on": "L1210", "experiment": "Antileukemic activity against mouse L1210 cells allografted in BDF1 mouse assessed as host survival at 26 umol/kg, ip after 30 days", "assay_type": "functional, organism-based", "summary_of_the_method": "as §3"}, "L1210 [14]": {"tested_on": "L1210", "experiment": "Antileukemic activity against mouse L1210 cells allografted in BDF1 mouse assessed as increase in life span of host at 65.1 umol/kg, ip relative to control", "assay_type": "functional", "summary_of_the_method": "as §1"}, "L1210 [15]": {"tested_on": "L1210", "experiment": "Antileukemic activity against mouse L1210 cells allografted in BDF1 mouse assessed as increase in life span of host at 26 umol/kg, ip relative to control", "assay_type": "functional", "summary_of_the_method": "as §1"}, "L1210 [16]": {"tested_on": "L1210", "experiment": "Antileukemic activity against mouse L1210 cells allografted in BDF1 mouse assessed as host survival at 69.4 umol/kg, ip after 30 days", "assay_type": "functional, organism-based", "summary_of_the_method": "as §3"}, "L1210 [17]": {"tested_on": "L1210", "experiment": "Antileukemic activity against mouse L1210 cells allografted in BDF1 mouse assessed as host survival at 27.8 umol/kg, ip after 30 days", "assay_type": "functional, organism-based", "summary_of_the_method": "as §2"}, "L1210 [18]": {"tested_on": "L1210", "experiment": "Antileukemic activity against mouse L1210 cells allografted in BDF1 mouse assessed as host survival at 5.58 umol/kg, ip after 30 days", "assay_type": "functional, organism-based", "conditions": "5.56 umol/kg, in the assay text read “5.56 umol/kg” for “5.58 umol/kg”", "summary_of_the_method": "as §3"}, "L1210 [19]": {"tested_on": "L1210", "experiment": "Antileukemic activity against mouse L1210 cells allografted in BDF1 mouse assessed as host survival at 139 umol/kg, ip after 30 days", "assay_type": "functional, organism-based", "summary_of_the_method": "as §2"}, "L1210 [20]": {"tested_on": "L1210", "experiment": "Antileukemic activity against mouse L1210 cells allografted in BDF1 mouse assessed as increase in life span of host at 139 umol/kg, ip relative to control", "assay_type": "functional", "summary_of_the_method": "as §2"}, "L1210 [21]": {"tested_on": "L1210", "experiment": "Antileukemic activity against mouse L1210 cells allografted in BDF1 mouse assessed as increase in life span of host at 69.4 umol/kg, ip relative to control", "assay_type": "functional", "summary_of_the_method": "as §1"}, "L1210 [22]": {"tested_on": "L1210", "experiment": "Antileukemic activity against mouse L1210 cells allografted in BDF1 mouse assessed as increase in life span of host at 24.4 umol/kg, ip relative to control", "assay_type": "functional", "summary_of_the_method": "as §1"}, "Mus musculus": {"species_on_record": "Mus musculus", "experiment": "Toxicity in mouse L1210 cells allografted BDF1 mouse", "assay_type": "organism-based"}, "L1210 [23]": {"tested_on": "L1210", "experiment": "Antileukemic activity against mouse L1210 cells allografted in BDF1 mouse assessed as host survival at 45.7 umol/kg, ip after 30 days", "assay_type": "functional, organism-based", "summary_of_the_method": "as §2"}, "L1210 [24]": {"tested_on": "L1210", "experiment": "Antileukemic activity against mouse L1210 cells allografted in BDF1 mouse assessed as host survival at 61 umol/kg, ip after 30 days", "assay_type": "functional, organism-based", "summary_of_the_method": "as §2"}, "L1210 [25]": {"tested_on": "L1210", "experiment": "Antileukemic activity against mouse L1210 cells allografted in BDF1 mouse assessed as increase in life span of host at 61 umol/kg, ip relative to control", "assay_type": "functional", "summary_of_the_method": "as §1"}, "L1210 [26]": {"tested_on": "L1210", "experiment": "Antileukemic activity against mouse L1210 cells allografted in BDF1 mouse assessed as increase in life span of host at 45.7 umol/kg, ip relative to control", "assay_type": "functional", "summary_of_the_method": "as §1"}}, "note": "The source made the active and inactive calls. The rule behind the calls is not given here."}
{"smiles": "CCC1(O)C(=O)OCc2c1cc1n(c2=O)CC2Cc3ccccc3N(C=O)C12", "note": "(mixture of isomers)", "values": [{"measurement": "ILS at 65.8 µmol/kg", "setting": "L1210 [1]", "result": -9, "unit": "%"}, {"measurement": "Activity", "setting": "L1210 [2]", "result": "inactive"}, {"measurement": "Activity", "setting": "L1210 [3]", "result": "inactive"}, {"measurement": "ILS at 27.8 µmol/kg", "setting": "L1210 [4]", "result": "> 244", "unit": "%"}, {"measurement": "solubility", "setting": "[5]", "result": "Insoluble"}, {"measurement": "Activity", "setting": "L1210 [6]", "result": "inactive"}, {"measurement": "ILS at 5.56 µmol/kg", "setting": "L1210 [7]", "result": 34, "unit": "%"}, {"measurement": "ILS at 26.3 µmol/kg", "setting": "L1210 [8]", "result": -6, "unit": "%"}, {"measurement": "ILS at 132 µmol/kg", "setting": "L1210 [9]", "result": -3, "unit": "%"}]}
{"smiles": "C=CCC1(CC=C)C(=O)OCc2c1cc1n(c2=O)Cc2cc3ccccc3nc2-1", "values": [{"measurement": "Activity", "setting": "L1210 [2]", "result": "inactive"}, {"measurement": "ILS at 130 µmol/kg", "setting": "L1210 [10]", "result": 1, "unit": "%"}, {"measurement": "Activity", "setting": "L1210 [11]", "result": "inactive"}, {"measurement": "Activity", "setting": "L1210 [12]", "result": "inactive"}, {"measurement": "solubility", "setting": "[5]", "result": "Insoluble"}, {"measurement": "Activity", "setting": "L1210 [13]", "result": "inactive"}, {"measurement": "ILS at 65.1 µmol/kg", "setting": "L1210 [14]", "result": 5, "unit": "%"}, {"measurement": "ILS at 26 µmol/kg", "setting": "L1210 [15]", "result": -8, "unit": "%"}]}
{"smiles": "CCC1(CC)C(=O)OCc2c1cc1n(c2=O)Cc2cc3ccccc3nc2-1", "values": [{"measurement": "Activity", "setting": "L1210 [16]", "result": "inactive"}, {"measurement": "Activity", "setting": "L1210 [17]", "result": "inactive"}, {"measurement": "solubility", "setting": "[5]", "result": "Insoluble"}, {"measurement": "Activity", "setting": "L1210 [18]", "result": "inactive"}, {"measurement": "Activity", "setting": "L1210 [19]", "result": "inactive"}, {"measurement": "ILS at 139 µmol/kg", "setting": "L1210 [20]", "result": -11, "unit": "%"}, {"measurement": "ILS at 69.4 µmol/kg", "setting": "L1210 [21]", "result": 5, "unit": "%"}]}
{"smiles": "O=C1OCc2c(cc3n(c2=O)Cc2cc4ccccc4nc2-3)C1(O)Cc1ccccc1", "note": "(racemic)", "values": [{"measurement": "ILS at 24.4 µmol/kg", "setting": "L1210 [22]", "result": "> 171", "unit": "%"}, {"measurement": "solubility", "setting": "[5]", "result": "Insoluble"}, {"measurement": "Activity", "setting": "Mus musculus", "result": "Toxic"}, {"measurement": "Activity", "setting": "L1210 [23]", "result": "inactive"}, {"measurement": "Activity", "setting": "L1210 [24]", "result": "inactive"}, {"measurement": "ILS at 61 µmol/kg", "setting": "L1210 [25]", "result": -34, "unit": "%"}, {"measurement": "ILS at 45.7 µmol/kg", "setting": "L1210 [26]", "result": 12, "unit": "%"}]}
